Ba/F3 V617F tox = loss of viability in JAK2V617F-driven Ba/F3 cells | inhibition, % at 5.6 µM | actives 1.1% (n = 220,000) | Ba/F3 EpoR-JAK2V617F viability, ATP luminescence;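 active = inhibition above the campaign mean plus 3 SD over all tested compounds, cut at about 24% in these data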;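 note: cytokine-independent growth of Ba/F3 cells driven by EpoR plus mutant JAK2; 0% = DMSO-treated cells and 100% = JAK inhibitor I control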
bCat nuc transl = alters nuclear translocation of beta-catenin in HeLa cells | nuclear translocation activity, % at 5 µM | AID 1665 | immunofluorescence imaging | actives 0.3% (n = 190,000);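 active = nuclear translocation activity above 50% at 5 µM, with a well cell count of 50 or more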;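 note: per-cell ratio of nuclear to cytoplasmic median beta-catenin stain intensity; plate controls were DMSO negative control for no effect and GSK-3 inhibitor IX positive control for full effect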
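Assay system: human HeLa cells, native beta-catenin; doses: 5 µM primary, 0.02–20 µM confirmation; incubation: compound treatment 24 h, 37°C, 5% CO2; technique: fluorescence imaging of beta-catenin antibody stain plus DAPI; measure: % activation, nuclear-to-cytoplasmic median beta-catenin signal ratio per cell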
APP 5UTR inh = APP translation inhibition. SH-SY5Y APP 5'UTR-luciferase reporter, luminescence. inhibition, % at 2 µM. actives 0.82% (n = 190,000). AID 1285;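 active = inhibition above a set limit, derived from the sample mean plus 3 SD, cut at about 45% in these data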
BaF3 parental = counter-screen for JAK2V617F inhibitors: parental Ba/F3 viability inhibitors. CellTiter-Glo ATP luminescence. AID 1486. actives 1.1% (n = 220,000). inhibition, % at 5.6 µM;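 active = inhibition above a per-campaign cutoff, the mean inhibition of all tested compounds plus 3 SD, cut at about 27% in these data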;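 note: 0% = DMSO wells and 100% = JAK Inhibitor I control wells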
MT stabilizer = stabilizes microtubules in HeLa cells | AID 2205 | HeLa tubulin immunostaining HCS, 24 h; share of cells brighter than vehicle mean+2SD | actives 0.83% (n = 200,000) | % tubulin-high responders, % at 10 µM;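 active = plate Z-score above 3 for both tubulin-high and condensed-nucleus cell shares, with cell loss under 80%, at 10 µM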;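 note: anti alpha tubulin signal scored within the nucleus-defined area of each cell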
L major viab = inhibitors of Leishmania major promastigote growth; Leishmania major promastigotes, resazurin fluorescence viability; inhibition, % at 10 µM; actives 9% (n = 200,000); in the data active = inhibition above about 50%;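 note: promastigotes grown with compound for 44 hours at 28 °C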
* hit, by the source's call; / = no result given. The list is not random: actives were taken first. Their share in the collection is about 9.6%.

SMILES | Ba/F3 V617F tox | bCat nuc transl | APP 5UTR inh | BaF3 parental | MT stabilizer | L major viab
O=C(Cc1ccccc1)NCc1ccc(-n2cccc2)cc1 | 8 | 52* | 1 | 5 | 4 | -2
Clc1ccc(/C=N/Nc2ccccn2)cc1 | 1 | 0 | -31 | 1 | 3 | -6
COc1ccccc1N1CCN(C(CNC(=O)c2ccco2)c2cccnc2)CC1 (centres undefined) | 0 | 0 | 7 | 5 | 6 | 81*
O=C(c1cc([N+](=O)[O-])cc([N+](=O)[O-])c1)N(Cc1nnc(-c2ccccc2Cl)o1)C1CC1 | 4 | 1 | -5 | 7 | 2 | 82*
COc1cc(N=C2C(=O)N3c4c(cccc42)C(C)=CC3(C)C)cc(OC)c1 | -1 | -2 | 9 | 10 | 2 | 61*
COCCNC(=O)/C(C#N)=c1\s/c(=C\c2ccccc2OC(F)F)c(=O)n1Cc1ccccc1 | 0 | 1 | 9 | 2 | 4 | -6
O=C(COC(=O)CCSc1ccccc1)Nc1ccc(F)cc1Cl | 0 | / | -1 | 5 | 2 | 53*
CC1CCN(c2nc3c(c(=O)[nH]c(=O)n3C)n2CC(C)CSc2nnnn2-c2ccccc2)CC1 (centres undefined) | -1 | -1 | 12 | 1 | 3 | 98*
O=C(c1cc(Cl)c(=O)n(Cc2ccc(Cl)cc2)c1)N1CCOCC1 | -4 | / | -6 | 6 | 2 | -7
Cc1cc(C)n(CCNC(=O)CC2C(=O)NCCN2Cc2ccccc2C(F)(F)F)n1 (centres undefined) | -3 | 2 | 8 | -3 | 4 | -2
Cc1ccc(CN2CCC(C(=O)NCCC(C)C)CC2)o1 | 4 | 2 | -10 | 11 | 3 | 60*
O=[N+]([O-])c1cc(C(F)(F)F)ccc1Sc1nccn1Cc1ccccc1 | 0 | -3 | -12 | 0 | 2 | -3
COc1ccccc1N1C(C)=CC(=C(C#N)c2nc3ccccc3s2)C=C1C | -2 | -1 | -60 | 3 | 4 | 52*
CC1C(=O)N(Cc2ccc([N+](=O)[O-])cc2)c2ccccc2N1C(=O)C1CC1 (centres undefined) | 3 | 0 | 10 | 0 | 3 | 6
COc1ccc(S(=O)(=O)N(C)C)cc1NCC(=O)Nc1ccc(Br)cc1F | -3 | 0 | 15 | 4 | 1 | 57*
Cc1[nH]c2ccccc2c1C(=O)CN1CCN(C/C=C/c2ccccc2)CC1 | 1 | -2 | 12 | 6 | 1 | 83*
O=CN1CCN(C(=O)c2ccc(-c3nc4ccccc4s3)s2)CC1 | 7 | 0 | -90 | 3 | 3 | 6
CC(=O)c1ccc(Nc2cc(C)nc3ccc(C)cc23)cc1 | 0 | 9 | -8 | 0 | 4 | 84*
N#CC(C#N)=C1C=CC=CN1/C(=C\c1ccco1)C(=O)c1ccc(Br)cc1 | -3 | 5 | 93* | 2 | 4 | 24
O=C(O)C1=C[C@H](c2csc3ccccc23)C[C@H](OCCCCO)O1 | -4 | -2 | 10 | 5 | 4 | -6
N#Cc1c(-c2ccccc2)cc(-c2ccccc2)nc1SCC(=O)NCC(=O)O | -1 | -1 | / | -2 | / | /
O=C1c2ccccc2C(=O)c2c1cccc2-n1nnc2ccccc21 | -2 | 0 | / | -7 | / | /
Cc1ccc(N(CC(=O)NC(C)(C)C)C(=O)CNC(=O)c2cccs2)c(C)c1 | -3 | 0 | -6 | 1 | 3 | 2
Cc1ccc(C2C3=C(CC(C)(C)CC3=O)Nc3onc(C)c32)cc1 (centres undefined) | -4 | -1 | 13 | 2 | 2 | 53*
O=C(NCCc1ccccc1)C1CCC(CNc2nc(=S)[nH]c3ccccc23)CC1 (centres undefined) | -3 | -2 | -23 | 2 | 4 | 6
SMILES | Ba/F3 V617F tox | bCat nuc transl | APP 5UTR inh | BaF3 parental | MT stabilizer | L major viab
Cn1c(Cn2cnc([N+](=O)[O-])n2)nnc1SCC(=O)Nc1ccccc1 | 1 | 0 | 1 | 6 | 3 | -2
NS(=O)(=O)c1ccc(Nc2nc(-c3ccc(O)cc3O)cs2)cc1 | 3 | / | -7 | 6 | 3 | 63*
Cc1nc2ccccc2cc1OCc1ccccc1 | 0 | 1 | -5 | 8 | 2 | -1
NC(=O)CC[C@@H]1NC(=O)C(Cc2ccc(O)cc2)NC(=O)c2cc([N+](=O)[O-])cc(F)c2NCCC[C@@H](C(N)=O)NC1=O (some centres undefined) | 4 | 2 | 9 | 8 | 2 | 5
CCc1ccc(/C=C2/Sc3ccccc3N(CC(=O)NCCCOC)C2=O)cc1 | -3 | 1 | -8 | 2 | 3 | -3
COc1ccccc1/C=c1\sc2nc(-c3cccs3)nn2c1=O | -4 | / | -11 | -1 | 2 | -11
COc1ccccc1OCC(=O)N/N=C/C=C/c1ccc([N+](=O)[O-])o1 | 1 | 4 | 10 | 0 | 8 | 100*
CC(=O)Oc1ccc(N2C(=O)C3C4C=CC(C5CC45)C3C2=O)cc1[N+](=O)[O-] (centres undefined) | -1 | 0 | 5 | 3 | 4 | -9
Cc1c(C(=O)O)cnc2c([N+](=O)[O-])cnn12 | 2 | -3 | 3 | 0 | 3 | -4
COc1cc2c(cc1NC(=O)C(C)OC(=O)/C=C/c1ccc(OC(F)F)cc1)oc1ccccc12 (centres undefined) | -2 | / | -15 | 6 | 2 | 80*
CCCN(CCC)CCCNC(=O)c1cc2cc3ccc(OC)cc3nc2o1 | 9 | 1 | -9 | 11 | 1 | 96*
NC(=O)c1ccc(NC(=O)COC(=O)C2CC(=O)N(Cc3ccccc3)C2)cc1 (centres undefined) | 0 | 1 | 7 | 4 | 5 | -1
COc1ccccc1-c1cc(C(F)(F)F)nc(S(=O)(=O)CCCC(=O)NCc2ccc(F)cc2)n1 | 1 | 1 | 24 | 10 | 3 | 4
C[N+](C)(CC#Cc1ccccc1)CC(=O)c1ccc(Cl)cc1 | -1 | 0 | -5 | 3 | 4 | -2
Cc1csc2nc(CNC(=O)C3CC=CCC3C(=O)O)cn12 (centres undefined) | -4 | -1 | 6 | 6 | 3 | -6
CCOC(=O)c1sc(Nc2nc3c(OC)cccc3s2)cc1C | 3 | 0 | -19 | 9 | 4 | 69*
O=C(NC1CCCC1)C(c1ccccc1)N(Cc1ccc2c(c1)OCO2)C(=O)Cc1cccs1 (centres undefined) | -3 | -5 | -8 | 5 | 2 | 82*
Cc1ccc(-c2cc(=O)c3cc(Cl)ccc3[nH]2)cc1 | -2 | 0 | -138 | 0 | 4 | -3
O=C(N/N=C/c1ccccn1)c1cc([N+](=O)[O-])cc([N+](=O)[O-])c1 | 0 | 0 | 5 | 6 | 1 | 89*
CCOC(=O)c1cc2c(=O)n3ccccc3nc2n(C(C)C)c1=NC(=O)c1ccncc1 | 3 | 0 | -6 | 4 | 3 | 52*
CCc1ccc2c(c1)C(C)=CC(C)(C)N2 | -3 | 0 | -12 | 4 | 4 | 66*
COC(=O)Nc1nc2ccc(-c3n[nH]c(=O)c4ccccc34)cc2[nH]1 | -3 | 6 | 55* | 3 | 4 | 8
CCN1C=CC(=C2C(=O)c3ccccc3C2=O)C=C1 | 6 | / | 70* | 14 | 2 | 16
COc1ccccc1N1CCN(CC(O)COc2ccc3c(c2)OCO3)CC1 (centres undefined) | 0 | 3 | -8 | 4 | 2 | -4
COc1ccccc1NS(=O)(=O)c1cccc(NC(=O)c2sc3ccccc3c2Cl)c1 | -1 | 4 | -11 | 7 | 1 | 95*
CCNC(=S)N/N=C/c1cccs1 | -1 | -2 | -2 | 2 | 3 | 100*
O=S(=O)(Nc1cccc2cccnc12)c1ccc(S(=O)(=O)N2CCCC2)cc1 | 3 | / | -4 | 6 | 8 | 99*
CC(C)C1Cc2c(sc3c2c(=O)n(-c2ccccc2)c2n[nH]c(=S)n32)CO1 (centres undefined) | 0 | 0 | / | -1 | / | /

Screening results deposited in PubChem BioAssay by several laboratories.
